Measurements collected from several papers.
Protocols differ between the studies behind these lines. pEC50, pIC50: −log10 of the molar value.
Read-out: cell growth or viability

SMILES | cell line | test | setting | measurement | value
Cc1nc(N(Cc2ccccc2)c2ccc3c(c2)/C(=C/c2ccccc2)C(=O)N3Cc2ccccc2)c2ccccc2n1 (mixture of isomers) | H22 | MTT | – | pIC50 | 6.06
C=CC(=O)NC1CCN(c2ncc3ncnc(Nc4ccc(Oc5ccc6c(c5)ncn6C)c(C)c4)c3n2)CC1 | HPAC | – | – | pEC50 | 7.45
Cc1nc(Nc2ccc3c(c2)C(C)(C)C(=O)N3C)c2ccccc2n1 | H22 | MTT | – | pIC50 | 4.62
O=C(C=Cc1ccccc1)Nc1cccc(-c2ccnc(N3CCC(O)CC3)c2)c1 | HeLa | MTT | 5 µM | inhibition | 55.7%
COc1ccc(CNC[C@@](C)(O)[C@@H]2CC[C@@H](C)C[C@H]2OCc2ccccc2)cc1 | HeLa | MTT | 30 µM, 72 h | inhibition | 98.9%
Cc1c(C(=O)O)ccc2c3n(nc12)[C@@H]1[C@H](C3)N(CC2CC2)[C@@]2(C(=O)Nc3cc(Cl)ccc32)[C@H]1c1cccc(Cl)c1F | U2OS | – | – | GI50 | > 90 nM
O=C(/C=C/c1ccc(F)cc1)Nc1cc(-c2ccnc(N3CCC(O)CC3)c2)ccn1 | HeLa | MTT | 5 µM | inhibition | 81.5%
COc1ccc(CNC[C@](O)(COCc2ccc(OC)cc2)[C@@H]2CC[C@@H](C)C[C@H]2OCc2ccc(OC)cc2)cc1 | HeLa | MTT | 10 µM, 72 h | inhibition | 96.9%
Cc1cccc(/C=C/C(=O)Nc2cccc(-c3ccnc(N4CCC(CO)CC4)c3)c2)c1 | HeLa | MTT | 5 µM | inhibition | 56.2%
COc1cc2ncnc(N(C)c3ccc4c(c3)/C(=C/c3cccc(Cl)c3)C(=O)N4C)c2cc1OC | H22 | MTT | – | pIC50 | 5.35
O=C(C=Cc1ccccc1)Nc1cccc(-c2ccnc(N3CCOCC3)c2)c1 | HeLa | MTT | 5 µM | inhibition | 28.4%
C[C@@H]1CC[C@@H]([C@](C)(O)CNCc2cccc(F)c2)[C@H](OCc2ccccc2)C1 | HeLa | MTT | 10 µM, 72 h | inhibition | 72.5%
Cc1nc(Nc2ccc3c(c2)CC(=O)N3)c2ccccc2n1 | H22 | MTT | – | pIC50 | 4.98
C=C(COCc1ccc(OC)cc1)[C@@H]1CC[C@@H](C)C[C@H]1OCc1ccc(OC)cc1 | HeLa | MTT | 10 µM, 72 h | inhibition | 39.2%
O=C(/C=C/c1cccc(F)c1)Nc1cc(-c2ccnc(N3CCC(O)CC3)c2)ccn1 | HeLa | MTT | 5 µM | inhibition | 85%
C=C(COCc1ccccc1)[C@@H]1CC[C@@H](C)C[C@H]1OCc1ccccc1 | HeLa | MTT | 10 µM, 72 h | inhibition | 40.4%
Cc1cccc(/C=C/C(=O)Nc2cccc(-c3ccnc(N4CCOCC4)c3)c2)c1 | HeLa | MTT | 5 µM | inhibition | 24.1%
CC1(C)CCC2(CC1)N[C@@H](C(=O)N[C@@H]1CC[C@@H](C(N)=O)OC1)[C@H](c1ccnc(Cl)c1F)[C@]21C(=O)Nc2cc(Cl)ccc21 | U2OS | resazurin | 72 h | GI50 | > 1000 nM
C[C@@H]1CC[C@@H]([C@](C)(O)Cn2cnc3ccccc32)[C@H](OCc2ccccc2)C1 | HeLa | MTT | 30 µM, 72 h | inhibition | 89%
